From ChEMBL document CHEMBL1123096, “Alpha-adrenoreceptor reagents. 3. Synthesis of some 2-substituted 1,4-benzodioxans as selective presynaptic alpha 2-adrenoreceptor antagonists” (J Med Chem, 1985)

Experiments:
[1] = target: T1, Adrenergic receptor alpha-1 (Rattus norvegicus) (UniProt P15823+P23944+P43140); assay: post-synaptic antagonist activity towards alpha-1 adrenergic receptor was determined. Concentration giving a dose response to phenylephrine (idazoxan=1) was reported.; assay type: functional
Outline: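 Rat anococcygeus, postsynaptic α1 antagonism. At least five phenylephrine concentration–response curves were run alone, then at least four with the antagonist present.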

[2] = target: Adrenergic receptor alpha (Rattus norvegicus) (UniProt P15823+P23944+P43140+P22086+P19328+P22909); assay: Selectivity as ratio […] against alpha-2 receptor to that of alpha-1 receptor.; assay type: protein assay
[3] = target: T2, Adrenergic receptor alpha-2 (Rattus norvegicus) (UniProt P22086+P19328+P22909); assay: Presynaptic antagonist activity towards alpha-2 adrenergic receptor.; assay type: functional
Outline: (§1)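 Vas deferens from rat or mouse; the mouse tissue was in Mg-free Krebs at 30 °C under 0.5 g tension, stimulated at 0.1 Hz, 3 ms, 100–140 V, giving a twitch of about 100 mg. […] Standard curves were run before and after the test curve.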

[4] = target: T1, Adrenergic receptor alpha-1 (Rattus norvegicus); assay: Alpha-1 adrenergic receptor binding activity relative to idazoxan.; assay type: protein assay
[5] = target: T3, Adrenergic receptor alpha-2 (Rattus norvegicus, UniProt P22086+P19328+P22909); assay: Alpha-2 adrenergic receptor antagonist activity in a rat vas deferens assay. Values ranges from 8.00-8.47; assay type: functional, tissue-based
T3 sequence (P22086 whole entry): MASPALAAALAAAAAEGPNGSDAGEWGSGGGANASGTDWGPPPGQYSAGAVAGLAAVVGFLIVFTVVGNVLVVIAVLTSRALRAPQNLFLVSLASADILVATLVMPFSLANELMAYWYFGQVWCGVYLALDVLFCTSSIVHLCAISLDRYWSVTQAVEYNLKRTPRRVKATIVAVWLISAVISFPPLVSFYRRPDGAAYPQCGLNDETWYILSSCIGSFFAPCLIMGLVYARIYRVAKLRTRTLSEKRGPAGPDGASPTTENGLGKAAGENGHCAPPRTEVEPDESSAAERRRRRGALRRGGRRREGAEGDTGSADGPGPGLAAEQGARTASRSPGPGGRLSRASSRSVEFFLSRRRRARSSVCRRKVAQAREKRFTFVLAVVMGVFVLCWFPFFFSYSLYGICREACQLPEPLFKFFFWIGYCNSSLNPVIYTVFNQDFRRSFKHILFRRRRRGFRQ
T3 sequence (P19328 whole entry): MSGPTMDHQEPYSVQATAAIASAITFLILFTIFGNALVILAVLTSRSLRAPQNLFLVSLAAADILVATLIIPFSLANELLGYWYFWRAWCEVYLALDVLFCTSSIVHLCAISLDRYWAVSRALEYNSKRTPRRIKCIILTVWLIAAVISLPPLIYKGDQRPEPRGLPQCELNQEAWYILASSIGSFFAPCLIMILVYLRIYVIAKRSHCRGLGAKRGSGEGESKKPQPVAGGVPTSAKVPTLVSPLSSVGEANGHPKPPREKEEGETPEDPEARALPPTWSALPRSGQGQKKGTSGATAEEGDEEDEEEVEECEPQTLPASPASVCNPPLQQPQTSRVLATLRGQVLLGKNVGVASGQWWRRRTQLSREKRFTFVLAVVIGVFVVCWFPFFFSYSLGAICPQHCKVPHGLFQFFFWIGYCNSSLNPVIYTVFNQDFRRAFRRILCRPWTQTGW
T3 sequence (P22909 whole entry): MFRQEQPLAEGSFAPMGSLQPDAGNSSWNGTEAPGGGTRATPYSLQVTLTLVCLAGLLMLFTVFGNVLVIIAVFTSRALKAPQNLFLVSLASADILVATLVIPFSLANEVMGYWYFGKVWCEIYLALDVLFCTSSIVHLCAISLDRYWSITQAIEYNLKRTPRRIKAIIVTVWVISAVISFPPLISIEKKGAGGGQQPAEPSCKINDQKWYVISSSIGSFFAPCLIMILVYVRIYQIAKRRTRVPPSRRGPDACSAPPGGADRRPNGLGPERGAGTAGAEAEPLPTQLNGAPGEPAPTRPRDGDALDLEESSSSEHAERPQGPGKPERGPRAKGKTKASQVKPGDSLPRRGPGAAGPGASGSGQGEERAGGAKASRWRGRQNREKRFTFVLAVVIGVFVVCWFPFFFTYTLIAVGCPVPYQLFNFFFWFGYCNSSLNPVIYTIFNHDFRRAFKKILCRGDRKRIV
Outline: (§2)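 pA2 at presynaptic α2-adrenoreceptors in field-stimulated rat vas deferens. Tissue was held in Krebs solution (NaCl 118 mM, KCl 4.7 mM, CaCl2 2.5 mM, KH2PO4 1.2 mM, MgSO4 0.6 mM, NaHCO3 25 mM, dextrose 11.1 mM) gassed with 95% O2/5% CO2 at 30 °C. Stimulation was 3-ms pulses, 40 V, 0.1 Hz, with contractions recorded isometrically. Twitches were inhibited by clonidine (110 nM).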

[6] = target: T2, Adrenergic receptor alpha-2 (Rattus norvegicus); assay: Alpha-2 adrenergic receptor antagonist activity compared to idazoxan; assay type: functional; outline: as §1
[7] = target: T4, Adrenergic receptor alpha-1 (Rattus norvegicus, UniProt P15823+P23944+P43140); assay: Alpha-1 adrenergic receptor antagonist activity in a rat anococcygeus. Values ranges from 5.37-5.48; assay type: functional
T4 sequence (P15823 whole entry): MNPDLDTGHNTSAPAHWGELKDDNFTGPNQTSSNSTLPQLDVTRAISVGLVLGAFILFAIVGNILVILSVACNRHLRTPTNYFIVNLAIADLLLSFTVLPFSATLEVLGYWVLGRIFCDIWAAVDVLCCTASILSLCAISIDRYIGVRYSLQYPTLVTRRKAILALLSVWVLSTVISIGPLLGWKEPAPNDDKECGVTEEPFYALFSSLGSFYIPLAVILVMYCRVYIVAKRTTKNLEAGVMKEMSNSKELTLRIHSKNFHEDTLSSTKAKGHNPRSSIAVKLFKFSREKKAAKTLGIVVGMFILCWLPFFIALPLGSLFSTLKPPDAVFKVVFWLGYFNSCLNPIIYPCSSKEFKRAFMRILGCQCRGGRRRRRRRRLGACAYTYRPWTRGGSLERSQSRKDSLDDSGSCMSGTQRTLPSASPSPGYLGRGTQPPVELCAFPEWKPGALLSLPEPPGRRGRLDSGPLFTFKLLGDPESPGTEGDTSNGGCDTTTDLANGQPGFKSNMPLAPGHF
T4 sequence (P23944 whole entry): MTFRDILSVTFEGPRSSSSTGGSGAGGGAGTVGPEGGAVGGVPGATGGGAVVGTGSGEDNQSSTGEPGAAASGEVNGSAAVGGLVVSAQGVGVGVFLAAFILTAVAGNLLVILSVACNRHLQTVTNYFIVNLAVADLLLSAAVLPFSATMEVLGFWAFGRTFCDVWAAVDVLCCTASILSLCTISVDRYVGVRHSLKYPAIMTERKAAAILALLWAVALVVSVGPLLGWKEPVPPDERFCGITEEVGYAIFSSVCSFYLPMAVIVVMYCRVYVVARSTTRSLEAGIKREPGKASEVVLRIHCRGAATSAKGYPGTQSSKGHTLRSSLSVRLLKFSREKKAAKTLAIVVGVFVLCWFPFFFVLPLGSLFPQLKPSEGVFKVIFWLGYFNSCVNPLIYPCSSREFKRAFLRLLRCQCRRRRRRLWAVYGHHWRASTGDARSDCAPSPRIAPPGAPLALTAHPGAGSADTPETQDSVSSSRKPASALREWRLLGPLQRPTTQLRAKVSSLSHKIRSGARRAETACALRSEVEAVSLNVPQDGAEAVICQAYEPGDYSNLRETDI
T4 sequence (P43140 whole entry): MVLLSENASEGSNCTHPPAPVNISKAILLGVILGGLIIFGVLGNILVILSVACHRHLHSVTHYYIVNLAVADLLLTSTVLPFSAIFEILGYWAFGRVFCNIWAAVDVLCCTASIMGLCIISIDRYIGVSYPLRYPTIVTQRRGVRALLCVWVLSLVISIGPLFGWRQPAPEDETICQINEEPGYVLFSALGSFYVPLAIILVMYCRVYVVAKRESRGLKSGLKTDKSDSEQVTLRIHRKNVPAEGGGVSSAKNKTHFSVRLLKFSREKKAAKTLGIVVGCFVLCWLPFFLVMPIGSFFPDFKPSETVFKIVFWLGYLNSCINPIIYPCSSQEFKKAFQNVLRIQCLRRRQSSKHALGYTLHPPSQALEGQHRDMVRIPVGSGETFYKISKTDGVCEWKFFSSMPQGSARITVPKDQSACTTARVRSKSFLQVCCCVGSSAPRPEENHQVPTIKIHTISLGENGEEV

[8] = target: T3, Adrenergic receptor alpha-2; assay: Alpha-2 adrenergic receptor antagonist activity in a rat vas deferens assay. Values ranges from 8.42-9.51; assay type: functional; outline: as §2
[9] = target: T4, Adrenergic receptor alpha-1; assay: Alpha-1 adrenergic receptor antagonist activity in a rat anococcygeus. Values ranges from 6.50-6.62; assay type: functional
[10] = target: T3, Adrenergic receptor alpha-2; assay: Alpha-2 adrenergic receptor antagonist activity in a rat vas deferens assay. Values ranges from 8.54-8.87; assay type: functional, tissue-based
[11] = target: T4, Adrenergic receptor alpha-1; assay: Alpha-1 adrenergic receptor antagonist activity in a rat anococcygeus. Values ranges from 6.35-6.44; assay type: functional

SMILES	Postsynaptic antagonist [1]	Ratio [2]	potency relative to idazoxan [3]	also measured
COc1ccc(OC2(C3=NCCN3)COc3ccccc3O2)cc1 (stereo not given)	2	0.17	0.34	
COc1cc2c(cc1OC)OC(OC)(C1=NCCN1)CO2 (stereo not given)	0.05	0.1	0.006	
COc1ccccc1COC1(C2=NCCN2)COc2ccccc2O1 (stereo not given)	2.3	0.75	1.7	
C#CCOC1(C2=NCCN2)COc2ccccc2O1 (stereo not given)	2.1	0.57	1.2	
c1ccc(OC2(C3=NCCN3)COc3ccccc3O2)cc1 (stereo not given)	1	0.023	0.023	
COC1(C2=NC(C)CN2)COc2ccccc2O1 (stereo not given)	1	0.09	0.09	
C=CC1(C2=NCCN2)COc2ccccc2O1 (stereo not given)	0.3	3.3	1	
C1=C(C2(C3=NCCN3)COc3ccccc3O2)CCC1 (stereo not given)	0.09	1.7	0.15	
COc1ccc(COC2(C3=NCCN3)COc3ccccc3O2)cc1 (stereo not given)	4.8	0.13	0.6	
c1ccc2c(c1)OCC(C1=NCCN1)(C1CCCC1)O2 (stereo not given)	0.4	0.04	0.015	
CC(C)C1(C2=NCCN2)COc2ccccc2O1 (stereo not given)	< 0.006		0.024	
C1=C(C2(C3=NCCN3)COc3ccccc3O2)CCCC1 (stereo not given)	0.75	0.035	0.026	
c1ccc(C2(C3=NCCN3)COc3ccccc3O2)cc1 (stereo not given)	0.026	1.6	0.04	
OCCOC1(C2=NCCN2)COc2ccccc2O1 (stereo not given)	1	1.4	1.4	
C=C(C)C1(C2=NCCN2)COc2ccccc2O1.Cl (stereo not given)	0.07	5.7	0.4	Relative potency [4]: 0.1; pA2 [5]: 8.21; Relative potency [6]: 0.5; pA2 [7]: 5.42
Cc1cccc(OC2(C3=NCCN3)COc3ccccc3O2)c1 (stereo not given)	0.2	1.75	0.35	
COCCOC1(C2=NCCN2)COc2ccccc2O1 (stereo not given)	1	0.2	0.2	
OCCCCOC1(C2=NCCN2)COc2ccccc2O1 (stereo not given)	1	0.24	0.24	
CC1Oc2ccccc2OC1C1=NCCN1 (stereo not given)	0.023	0.087	0.002	
C=CCOC1(C2=NCCN2)COc2ccccc2O1 (stereo not given)	6	0.3	2	pA2 [8]: 8.81; Relative potency [4]: 1.7; pA2 [9]: 6.55; Relative potency [6]: 2
CCCCCOC1(C2=NCCN2)COc2ccccc2O1 (stereo not given)	0.6	1.2	0.72	
Clc1ccc(COC2(C3=NCCN3)COc3ccccc3O2)cc1 (stereo not given)	2.46	0.4	1	
c1ccc2c(c1)OCC(OC1CCCC1)(C1=NCCN1)O2 (stereo not given)	1	0.16	0.16	
CCCCCCCC1(C2=NCCN2)COc2ccccc2O1 (stereo not given)	1.1	0.85	0.9	
CCCCC1(C2=NCCN2)COc2ccccc2O1 (stereo not given)	2.2	0.68	1.5	
CCC1(C2=NCCN2)COc2ccccc2O1 (stereo not given)	2.25	1.3	3	pA2 [10]: 8.87; Relative potency [4]: 1.2; Relative potency [6]: 1.6; pA2 [11]: 6.44
c1ccc(CCOC2(C3=NCCN3)COc3ccccc3O2)cc1 (stereo not given)	8.8	0.14	1	
Clc1ccccc1COC1(C2=NCCN2)COc2ccccc2O1 (stereo not given)	1	0.36	0.36	
